The values below come from ChEMBL document CHEMBL1938318, “Design, synthesis and evaluation of novel molecules with a diphenyl ether nucleus as potential antitubercular agents” (Bioorg Med Chem Lett, 2012).

Calls of active or inactive are those of the source. No cut-off for these calls is given here.

Experiment [1] has as its system Mycobacterium tuberculosis. As to the kind of experiment: Antitubercular activity against Mycobacterium bovis BCG infected in BALB/c mouse assessed as log reduction in CFU in spleen at 25 mg/kg, po qd administered 48 hrs post infection for 6 weeks measured after 6 weeks (reference value: 4.79+/-0.25 log10CFU). It counts as functional, variant bovis BCG. In a few lines:
(§1)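 Female BALB/c mice infected intravenously with approx. 1 × 10⁵ CFU M. bovis BCG; compound given orally at 25 mg/kg once daily for six weeks, then sacrificed. Lung and spleen homogenates plated on modified Lowenstein-Jensen medium, colonies counted after six weeks at 37 °C; mean log10 CFU per organ versus vehicle-treated group (n = 6–8 mice/group).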

Experiment [2] relates to Mycobacterium tuberculosis. Briefly: Antitubercular activity against Mycobacterium bovis BCG infected in BALB/c mouse assessed as log reduction in CFU in lungs at 25 mg/kg, po qd administered 48 hrs post infection for 6 weeks measured after 6 weeks (reference value: 4.64+/-0.17 log10CFU). The experiment is classed as functional, variant bovis BCG. In a few lines: as §1

For experiment [3], the system named is Mycobacterium tuberculosis. Briefly: Antitubercular activity against Mycobacterium bovis BCG infected in BALB/c mouse assessed as reduction in peribronchial accumulation of granulocytes in lungs at 25 mg/kg, po qd administered 48 hrs post infection for 6 weeks by hematoxylin/eosin staining. The experiment is classed as functional, organism-based. The arrangement: dose 25 mg/kg. To be noted: variant bovis BCG.

Experiment [4] deals with Mycobacterium tuberculosis. Briefly: Antitubercular activity against Mycobacterium bovis BCG infected in BALB/c mouse assessed as reduction in peribronchial accumulation of lymphocytes in lungs at 25 mg/kg, po qd administered 48 hrs post infection for 6 weeks by hematoxylin/eosin staining. More on the design: dose 25 mg/kg. The experiment is classed as functional, organism-based. To be noted: variant bovis BCG.

Experiment [5] concerns Mycobacterium tuberculosis. Briefly: Antitubercular activity against Mycobacterium bovis BCG infected in BALB/c mouse assessed as reduction in perivascular accumulation of granulocytes in lungs at 25 mg/kg, po qd administered 48 hrs post infection for 6 weeks by hematoxylin/eosin staining. It counts as functional, organism-based. More on the design: dose 25 mg/kg. To be noted: variant bovis BCG.

Experiment [6] concerns Mycobacterium tuberculosis. Briefly: Antitubercular activity against Mycobacterium bovis BCG infected in BALB/c mouse assessed as reduction in perivascular accumulation of epitheloid macrophages in lungs at 25 mg/kg, po qd administered 48 hrs post infection for 6 weeks by hematoxylin/eosin staining. To be noted: variant bovis BCG. More on the design: dose 25 mg/kg. The experiment is classed as functional, organism-based.

Experiment [7] has as its system Mycobacterium tuberculosis. Briefly: Antitubercular activity against Mycobacterium bovis BCG infected in BALB/c mouse assessed as reduction in peribronchial accumulation of epitheloid macrophages in lungs at 25 mg/kg, po qd administered 48 hrs post infection for 6 weeks by hematoxylin/eosin staining. The arrangement: dose 25 mg/kg. The experiment is classed as functional, organism-based. To be noted: variant bovis BCG.

Experiment [8] relates to Mycobacterium tuberculosis. As to the kind of experiment: Antitubercular activity against Mycobacterium bovis BCG infected in BALB/c mouse assessed as reduction in perivascular accumulation of lymphocytes in lungs at 25 mg/kg, po qd administered 48 hrs post infection for 6 weeks by hematoxylin/eosin staining. The experiment is classed as functional, organism-based. More on the design: dose 25 mg/kg. To be noted: variant bovis BCG.

With `NNC(=O)c1ccncc1` [ISONIAZID], the log10cfu in experiment [1] was 3; in experiment [2], 2.

As for `O=C(Cc1cccc(Oc2ccccc2)c1)Nc1ccc(Cl)c(Cl)c1`, the result in experiment [3], in experiment [4], in experiment [5], in experiment [6], in experiment [7] and in experiment [8] was Active. In addition, the log10cfu in experiment [1] and in experiment [2] was 2 in each case.
